Only some compounds are listed: those with a hit (about 1.2% of all), similar ones and a draw of the others.
procasp3 activ = activators of human procaspase-3 D3A mutant, primary screen, biochemical, absorbance, PC-3 D3A mutant, single concentration | Caspase-3 (Homo sapiens), P42574 | recombinant procaspase-3 D3A, Ac-DEVD-pNA absorbance 405 nm | activation, % at 8.5 µM | 330,000 tested, 0.11% active | AID 463141, 2010;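 active = activation above the mean of all tested compounds plus 3 SD, cut at about 21% in these data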;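 also: 0% = DMSO alone and 100% = DMSO wells spiked with extra 5 µM PC-3 D3A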
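Compound: 8.5 µM single point, 0.8% DMSO / Material: Autoprocessing-dead procaspase-3 D3A mutant enzyme / Timing: 1 h preincubation plus 2 h reaction at 25 °C / Medium: Zinc-free HEPES/NaCl buffer with 0.01% Triton X-100 at pH 7.4 / Technique: 405 nm absorbance of p-nitroaniline, reads at 0 and 120 min / Repeats: one well per compound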
procasp7 counter = procaspase-7 activators, primary screen, counter-screen for procaspase-3 activator project, biochemical, absorbance, HTS, human; activation, % at 8.5 µM; 330,000 tested, 0.093% active; recombinant procaspase-7, Ac-DEVD-pNA absorbance 405 nm; D23A/D198A/D206A triple mutant, cannot self-cleave; scale: DMSO 0, 5 µM enzyme 100; Caspase-7 (Homo sapiens), P55210;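 active = percent activation above the screen-wide mean plus 3 SD, cut at about 25% in these data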
Target sequence (P55210 whole entry D23A/D198A/D206A): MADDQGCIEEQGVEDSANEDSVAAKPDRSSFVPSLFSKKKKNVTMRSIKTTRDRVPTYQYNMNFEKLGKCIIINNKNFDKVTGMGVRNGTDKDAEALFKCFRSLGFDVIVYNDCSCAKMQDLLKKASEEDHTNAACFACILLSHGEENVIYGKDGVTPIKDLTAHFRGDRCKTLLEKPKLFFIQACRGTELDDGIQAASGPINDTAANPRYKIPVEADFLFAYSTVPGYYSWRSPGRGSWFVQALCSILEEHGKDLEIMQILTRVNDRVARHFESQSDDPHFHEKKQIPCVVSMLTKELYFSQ
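buffer or medium = Zinc-free HEPES/NaCl buffer, pH 7.4 | material = Procaspase-7 triple mutant (PC-7 D3A) | input = 2 µM procaspase-7 mutant as dispensed | signal = Epi-absorbance of released pNA at 405 nm, two timepoints | timing = 1 h preincubation, 2 h reaction | replicates = singlicate compound testing | evaluation = % activation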
TPT1 inhibitor = Candida albicans TPT1 enzyme inhibitors, primary screen, biochemical, fluorescence polarization; 300,000 tested, 0.81% active; inhibition, % at 5 µM; tRNA 2'-phosphotransferase TPT1 (Candida albicans SC5314); recombinant caTPT1, FP RNA substrate dephosphorylation; AID 1962, 2009;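 active = inhibition above the mean of all tested compounds plus 3 SD, set per screening campaign, cut at about 24% in these data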;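 also: plate controls were DMSO alone for no effect and ferristatin control at 100 nM for full effect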
IDE act = human IDE activators in live cells, primary screen, fluorescence polarization, HEK cells, FAbeta-B substrate | AID 493087, 2011 | FAbeta-B cleavage; 0% vehicle, 100% cell-free pure enzyme wells | activation, % at 5.96 µM | 340,000 tested, 0.073% active;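 active = activation above the mean of all tested compounds plus 3 SD, set per screening campaign, cut at about 17% in these data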
IDE cell inh = human IDE inhibitors in live cells, primary screen, fluorescence polarization, HEK cells, FAbetaB substrate. Insulin-degrading enzyme (Homo sapiens), P14735. FAbetaB cleavage. inhibition, % at 5.59 µM. 320,000 tested, 0.41% active. AID 434962, 2010;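 active = percent inhibition above the average of all tested compounds plus 3 SD, set per screening campaign, cut at about 16% in these data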;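 also: IDE supplied by intact live HEK cells; FP after avidin binding of uncleaved biotin substrate so inhibition keeps polarization high; 0% = DMSO wells and 100% = 60 µM reference IDE inhibitor Ii1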
TPT1 inh confirm = Candida albicans TPT1 inhibitors, confirmation, biochemical, fluorescence polarization, triplicate; shares compounds with TPT1 inhibitor; recombinant caTPT1, RNase T1 coupled; inhibition, % at 5 µM; 2,400 tested, 74% active; AID 2149, 2009;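 active = inhibition above the primary screen limit, the mean inhibition of all tested compounds plus 3 SD, cut at about 25% in these data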
RNase T1 counter = RNase T1 inhibitors, counter-screen for TPT1 inhibitor project, biochemical, fluorescence polarization. 2,400 tested, 83% active. AID 2153, 2009. shares compounds with TPT1 inhibitor. RNase T1 cleavage, 1536-well. inhibition, % at 5 µM;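 active = inhibition above the solvent-only control well mean plus 3 SD, limit set per screening run, cut at about 23% in these data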;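 also: plate controls were DMSO wells with enzyme for no effect and wells without RNase T1 for full effect; inhibitors block cleavage so intact labeled substrate keeps polarization high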
Target sequence (P00651 whole entry, looked up): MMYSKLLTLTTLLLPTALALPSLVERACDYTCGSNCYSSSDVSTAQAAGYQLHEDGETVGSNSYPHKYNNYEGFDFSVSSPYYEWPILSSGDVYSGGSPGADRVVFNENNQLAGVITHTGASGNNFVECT
An asterisk follows results filed as active; . = not tested or not shown.

SMILES | procasp3 activ | procasp7 counter | TPT1 inhibitor | IDE act | IDE cell inh | TPT1 inh confirm | RNase T1 counter
COc1cc(N2CCOCC2)ccc1/C=C1\C(=O)NC(=O)N(Cc2cccs2)C1=O | -6 | -21 | 23 | 3 | 0 | . | .
O=c1[nH]c(=O)n(-c2ccc(Cl)cc2)c(O)c1C=Nc1ccc(S(=O)(=O)Nc2nccs2)cc1 | -2 | 0 | 31* | -5 | 7 | 37* | 52*
CCOC(=O)c1ccc(NC(=O)N2CC3CC(C2)c2cccc(=O)n2C3)cc1 (stereo not given) | -7 | 4 | -5 | 3 | -2 | . | .
COc1ccc(Cn2c(N)c(C(=O)NCc3ccco3)c3nc4ccccc4nc32)cc1OC | 6 | -16 | 28* | -3 | 0 | 7 | 12
CCC(C)N1C(=O)/C(=C\c2cc3c4c(c2)CCCN4CCC3)C(=O)NC1=S (stereo not given) | -12 | -11 | 22 | -2 | 11 | . | .
Cc1ccc(N2C(=O)NC(=O)/C(=C\C=C\c3ccco3)C2=O)cc1 | -5 | -9 | 43* | -18 | 14 | 34* | 54*
O=c1[nH]c(=O)n(CCc2ccc(F)cc2)c(O)c1C=NCCCn1ccnc1 | 5 | 2 | 39* | 6 | 3 | 33* | 44*
CC(C)CCC1(CN2CCCC2=O)C(=O)NC(=O)NC1=O | 6 | 4 | -4 | 2 | 2 | . | .
CCOc1ccc(N2C(=O)NC(=O)/C(=C\c3ccc(N4CCCCC4)o3)C2=O)cc1 | -3 | 4 | 138* | -21 | 10 | 149* | 146*
Cc1cccc(N2C(=O)NC(=O)/C(=C\C=C\c3ccco3)C2=O)c1 | -8 | -20 | 25* | -12 | 6 | 30* | 48*
Cc1ccc(/C=C2\C(=O)NC(=S)N(c3cccc(F)c3)C2=O)o1 | -5 | -9 | 41* | -5 | 2 | 46* | 57*
CC(C)OCCCNC(=O)c1c(N)n(Cc2cccs2)c2nc3ccccc3nc12 | 20 | -4 | 26* | 8 | -8 | 10 | 12
CCc1ccc(N2C(=O)NC(=O)/C(=C/c3ccsc3)C2=O)cc1 | -13 | -4 | 28* | . | 7 | 17 | 24*
Cc1ccc(N2C(=O)NC(=O)/C(=C\c3ccoc3)C2=O)cc1 | 2 | -6 | 133* | -32 | 20* | 27* | 37*
Cc1nn(CCC#N)c2c1P(=S)(N1CCCC1)OC(c1ccc(F)cc1)=N2 (stereo not given) | -9 | -21 | -4 | -19 | -1 | . | .
O=C1NC(=O)N(c2ccc3c(c2)OCO3)C(=O)/C1=C/c1ccsc1 | -9 | -16 | 10 | 0 | 5 | . | .
Cc1cccc(-n2c(O)c(C=Nc3ccc(S(N)(=O)=O)cc3)c(=O)[nH]c2=O)c1 | -21 | -17 | 30* | -3 | 2 | 8 | 11
Cc1ccc(N2C(=O)NC(=O)/C(=C\C=C\c3ccco3)C2=O)cc1C | -12 | -18 | 38* | -11 | 10 | 51* | 70*
COc1ccc2[nH]c(C)c(CCNCc3cn(C)c4ccccc34)c2c1 | -5 | 10 | . | -2 | -1 | . | .
Clc1cccc(CNCCc2c[nH]c3ccccc23)c1 | 2 | -1 | -5 | 0 | 0 | . | .
CCOc1ccc(N2C(=O)/C(=C/c3ccc(C)o3)C(=O)NC2=S)cc1 | -5 | -28 | 32* | -2 | 1 | 47* | 57*
COc1cc(/C=C2\C(=O)NC(=O)N(c3ccccc3)C2=O)cc(OC)c1O | -7 | -22 | 51* | 3 | 3 | 4 | 11
O=C(Cn1ccc2ccccc2c1=O)NCC(=O)N1CCC2(CC1)OCCO2 | 8 | 14 | 0 | 3 | -1 | . | .

From PubChem
